Screens as filed in PubChem BioAssay.
ERAP1 HTS inh – blocks human ERAP1 aminopeptidase activity. recombinant ERAP1, Leu-AMC fluorescence, 60 min. inhibition, % at 10.7 µM. 340,000 tested, 0.15% active. AID 652197;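 active = mean replicate inhibition of at least 30%, or all replicates individually reaching that 30% level; inactive = mean below 30% and not every replicate reaching it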
PglD DTNB – blocks C. jejuni PglD acetyltransferase activity | inhibition, % at 12.5 µM | 360,000 tested, 0.098% active | purified PglD enzyme, DTNB colorimetric CoA detection; in the data active = inhibition above about 16%, passing the limit was not always enough; inconclusive = no clear call, values can overlap the other calls
SIRT5 inh – inhibitors of human sirtuin-5 desuccinylase; Purified SirT5, succinyl-peptide AMC, trypsin-coupled fluorescence; inhibition, % at 15 µM; 330,000 tested, 1.1% active; AID 652115; in the data active = inhibition above about 15%; inconclusive = no clear call, values can overlap the other calls
Target sequence (Q9NXA8 whole entry, looked up): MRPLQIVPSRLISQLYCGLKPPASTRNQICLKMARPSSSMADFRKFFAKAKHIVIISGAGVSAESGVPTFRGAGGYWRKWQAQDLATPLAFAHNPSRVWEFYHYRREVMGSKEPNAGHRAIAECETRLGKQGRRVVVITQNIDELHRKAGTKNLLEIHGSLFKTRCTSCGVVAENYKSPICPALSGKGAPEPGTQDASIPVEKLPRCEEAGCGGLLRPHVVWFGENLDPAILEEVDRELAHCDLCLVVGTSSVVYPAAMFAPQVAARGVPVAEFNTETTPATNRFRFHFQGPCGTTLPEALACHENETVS
DENV2 CPE – DENV2-induced cell death inhibition; DENV2-infected cells, cytopathic effect rescue, plate reader; CPE inhibition, % at 9.99 µM; 350,000 tested, 1.7% active; in the data active = CPE inhibition above about 20%, passing the limit was not always enough; inconclusive = no clear call, values can overlap the other calls; tested in BHK-21 cells
E-selectin induc – induces E-selectin expression in human endothelial cells | P16581 | HUVEC E-selectin immunofluorescence imaging; normalized: neutral wells 0, TNF-alpha wells 100 | activation, % at 7.58 µM | 260,000 tested, 0.37% active | AID 686992;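 active = mean E-selectin-positive cell signal at least 10% of the positive control, reached in at least 60% of replicates, without over 20% cell loss; inconclusive = no rule given, readout overlaps actives, possibly toxicity-flagged; inactive = the rest, including those meeting only one limit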
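Assay system: HUVEC primary endothelial cells. Input: 3,000 HUVEC seeded per well. Doses: one compound dose added by pin transfer. Read-out basis: % PE-positive cells. Benchmarks: TNF-alpha high, DMSO low. Detection: immunofluorescence imaging. Buffer or medium: EGM-2, gelatin.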
Numbers stand for hits; n = inactive; u = inconclusive; x = no result given; ! = not confirmed by another sample. The list is not random: actives were taken first. Their share in the collection is about 2.5%.

SMILES	ERAP1 HTS inh	PglD DTNB	SIRT5 inh	DENV2 CPE	E-selectin induc
Cc1ccc(CSCCNC(=O)CN(c2cc(C)ccc2C)S(C)(=O)=O)cc1	n	x	n	n	x
CCCNC(=O)N1C[C@@H]2[C@H](c3ccccc31)[C@H](CO)N2C(=O)c1ccncc1	n	n	n	25	n
CN1C(=O)/C(=C2\SC(N)=NC2=O)c2ccccc21	x	n	x	x	x
CCCC(C)C1c2c(c(C)c(C)oc2=O)Oc2c(C)c(C)oc(=O)c21 (stereo not drawn)	n	n	n	x	n
C[C@H](CO)N1C[C@H](C)[C@H](CN(C)C(=O)NC2CCCCC2)Oc2ccc(NC(=O)Nc3ccccc3)cc2C1=O	n	n	22	n	n
C/C=C/c1ccc([C@H]2[C@@H](CO)N(CC3CCCC3)[C@@H]2CNC(=O)NC(C)C)cc1	n	x	n	n	n
C[C@@H]1CCCCO[C@@H](CN(C)C(=O)Nc2ccc(C(F)(F)F)cc2)[C@H](C)CN([C@H](C)CO)C(=O)c2cc(NC(=O)Cc3ccccc3)ccc2O1	x	n	x	91.1	n
COc1ccc(NC(=O)COC(=O)CCCC2=NS(=O)(=O)c3ccccc3N2)cc1	n	n	n	n	x
Cc1ccc(S(=O)(=O)c2nc(C)c3c(n2)CCC3)cc1	x	n	x	x	x
CCOC(=O)C1(Cc2cccc(OC)c2)CCN(Cc2cccnc2)CC1	n	x	n	n	n
O=C1C=C(c2cccc(Br)c2)C[C@@H](c2ccc(Cl)cc2)C1	n	n	x	32	n
Cn1c(SCC(=O)NC2(C#N)CCCCC2)nnc1-c1cccnc1	n	n	n	n	n
O=C(CC1CC1)N1CC2(C1)[C@H](c1ccccc1)[C@@H](CO)N2Cc1ccc(F)cc1	n	x	n	n	n
O=C(NCc1ccccc1)C1=C[C@@H](C2CC2)C[C@@H](OCCCCO)O1	n	n	n	n	n
CCN(C[C@H]1N[C@@](Cc2ccccc2)(C(=O)OC)[C@H]2C(=O)N(C)C(=O)[C@@H]12)C(=O)Nc1ccc(C(F)(F)F)cc1	n	n	27.7	n	n
C[C@@H]1CN([C@@H](C)CO)C(=O)c2cc(NC(=O)Nc3ccc(C(F)(F)F)cc3)ccc2O[C@@H](C)CCCCO[C@@H]1CN(C)Cc1ccccc1	n	n	n	127.3	n
CC(C)(C)OC(=O)NCc1ccc(CNC(=O)c2nc[nH]c2C(=O)N2CCc3ccccc3C2)cc1	n	n	x	59.9	n
O=C(CN1CCN(C(c2ccccc2)c2ccccc2)CC1)N1CCOCC1	n	n	n	22.8	x
CC(=O)c1ccc(OC(=O)Cc2cccc3ccccc23)cc1	n	n	26	n	n
C[C@@H]1CN([C@@H](C)CO)C(=O)c2cc(C#Cc3cccnc3)cnc2O[C@H]1CN(C)Cc1cccnc1	n	n	n	n	n
O=C(NCCCN1CCCCC1)C1CCC(=O)N1CCc1ccccc1 (stereo not drawn)	x	n	x	x	x
C[C@@H]1CCCCO[C@H](CN(C)C(=O)Nc2ccc(C(F)(F)F)cc2)[C@@H](C)CN([C@@H](C)CO)C(=O)c2cc(NC(=O)c3ccncc3)ccc2O1	n	n	n	n	n
COc1cccc(C#Cc2ccc3c(c2)[C@H]2[C@H](CCN2S(=O)(=O)c2cccc(OC)c2)[C@H](CO)N3)c1	n	x	n	38	n
O=C(NCc1ccccc1)C1=C[C@@H](C2CC2)C[C@@H](OCc2ccc(CO)cc2)O1	n	n	n	26!	n
C[C@@H]1CN([C@H](C)CO)C(=O)c2cccc(NS(=O)(=O)c3ccc(F)cc3)c2O[C@@H]1CN(C)Cc1ccccc1	n	n	n	n	n
SMILES	ERAP1 HTS inh	PglD DTNB	SIRT5 inh	DENV2 CPE	E-selectin induc
CCC(=O)N1CCC2(CC1)CN(C(=O)Nc1ccc(F)cc1)[C@H](CO)c1c2c2ccc(OC)cc2n1C	n	x	n	n	n
COc1ccc(S(=O)(=O)N(C)C[C@H]2Oc3ccc(NC(=O)NC4CCCCC4)cc3C(=O)N([C@@H](C)CO)C[C@@H]2C)cc1	n	n	19	n	n
O=S(=O)(c1ccc(F)cc1)N1CCCCN2[C@H](C1)[C@@H](c1ccc(C#CC3CCCC3)cc1)[C@@H]2CO	n	n	n	n	x
O=C(C[C@H]1CC[C@@H]2[C@H](COC[C@H](O)CN2C(=O)c2ccc3c(c2)OCO3)O1)NC1Cc2ccccc2C1	n	n	n	24	n
C[C@@H]1CCCCO[C@@H](CN(C)C(=O)Nc2ccc(F)cc2)[C@H](C)CN([C@H](C)CO)C(=O)c2cc(NS(=O)(=O)c3ccc(F)cc3)ccc2O1	x	n	x	n	n
C[C@@H]1CN([C@H](C)CO)S(=O)(=O)c2ccc(C#C[C@@H](C)O)cc2O[C@H]1CN(C)Cc1ccccn1	n	n	n	30	n
COc1ccc(S(=O)(=O)Nc2ccc3c(c2)C(=O)N([C@H](C)CO)C[C@H](C)[C@H](CN(C)C(=O)Nc2ccc(F)cc2)OCCCC[C@H](C)O3)cc1	n	n	16.7	n	n
